Results published in ChEMBL document CHEMBL2331506, “Design, synthesis, antiviral and cytostatic evaluation of novel isoxazolidine nucleotide analogues with a carbamoyl linker” (Bioorg Med Chem, 2013).
Calls of active or inactive are those of the source. How the calls were made is not given here.

tested on: Vaccinia virus; test: Antiviral activity against Vaccinia virus Lederle infected in human HEL cells assessed as reduction of virus-induced cytopathogenicity at 250 uM; type: functional, organism-based; conditions: Orthopoxvirus vaccinia
Outline: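 Confluent cell monolayers were infected with 100 CCID50 of virus while exposed to varying compound concentrations. Cytopathicity was scored once it was complete in untreated infected controls. EC50 was taken as the concentration that reduced virus-induced cytopathogenicity by 50%.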

Question: Which inhibition does the source give for `CCOP(=O)(OCC)[C@@H]1C[C@H](C(=O)Nc2ccc(C(C)=O)cc2)ON1C` (racemic) here?
Answer: inactive

Question: Which inhibition does the source give for `CCOP(=O)(OCC)[C@H]1C[C@H](C(=O)Nc2ccc([N+](=O)[O-])cc2)ON1C` (mixture of isomers) here?
Answer: inactive

Question: Which inhibition does the source give for `CCOP(=O)(OCC)[C@@H]1C[C@H](C(=O)Nc2ccc(Cl)cc2)ON1C` (mixture of isomers) here?
Answer: inactive

Question: With `CCOP(=O)(OCC)[C@H]1C[C@H](C(=O)Nc2cc(OC)c(OC)cc2C(C)=O)ON1C` (mixture of isomers) as the compound, how does the inhibition read?
Answer: inactive

Question: For `CCOP(=O)(OCC)[C@H]1C[C@H](C(=O)Nc2ccc(C#N)cc2)ON1C` (racemic), which inhibition is on record?
Answer: inactive

Question: Which inhibition does the source give for `CCOP(=O)(OCC)[C@@H]1C[C@H](C(=O)Nc2cccc([N+](=O)[O-])c2)ON1C` (mixture of isomers) here?
Answer: inactive

Question: For `CCOP(=O)(OCC)[C@H]1C[C@H](C(=O)Nc2ccccc2Br)ON1C` (mixture of isomers), which inhibition is on record?
Answer: inactive

Question: `CCOP(=O)(OCC)[C@@H]1C[C@H](C(=O)Nc2cccc(C(C)=O)c2)ON1C` (racemic) was tested. Which inhibition did it give?
Answer: inactive

Question: For `CCOP(=O)(OCC)[C@H]1C[C@H](C(=O)Nc2cccc(Cl)c2)ON1C` (mixture of isomers), which inhibition is on record?
Answer: inactive

Question: How did the inhibition turn out when `CCOP(=O)(OCC)[C@@H]1C[C@H](C(=O)Nc2ccc([N+](=O)[O-])cc2)ON1C` (racemic) was run?
Answer: inactive

Question: Which inhibition does the source give for `CCOP(=O)(OCC)[C@H]1C[C@H](C(=O)Nc2cc(OC)cc(OC)c2)ON1C` (mixture of isomers) here?
Answer: inactive

Question: `CCOP(=O)(OCC)[C@H]1C[C@H](C(=O)Nc2ccc(OC)c(OC)c2)ON1C` (mixture of isomers) was tested. Which inhibition did it give?
Answer: inactive

Question: For `CCOP(=O)(OCC)[C@@H]1C[C@H](C(=O)Nc2cccc(Cl)c2)ON1C` (mixture of isomers), which inhibition is on record?
Answer: inactive

Question: `CCOP(=O)(OCC)[C@@H]1C[C@H](C(=O)Nc2ccc(C)cc2)ON1C` (mixture of isomers) was tested. Which inhibition did it give?
Answer: inactive

Question: For `CCOP(=O)(OCC)[C@H]1C[C@H](C(=O)Nc2cccc(C(C)=O)c2)ON1C` (mixture of isomers), which inhibition is on record?
Answer: inactive

Question: How did the inhibition turn out when `CCOP(=O)(OCC)[C@@H]1C[C@H](C(=O)Nc2ccccc2Cl)ON1C` (mixture of isomers) was run?
Answer: inactive

Question: `CCOP(=O)(OCC)[C@H]1C[C@H](C(=O)Nc2cc(OC)c(OC)c(OC)c2)ON1C` (mixture of isomers) was tested. Which inhibition did it give?
Answer: inactive

Question: With `CCOP(=O)(OCC)[C@@H]1C[C@H](C(=O)Nc2ccccc2F)ON1C` (racemic) as the compound, how does the inhibition read?
Answer: inactive

Question: Which inhibition does the source give for `CCOP(=O)(OCC)[C@H]1C[C@H](C(=O)Nc2ccc(Cl)cc2)ON1C` (relative stereo) here?
Answer: inactive

Question: `CCOP(=O)(OCC)[C@H]1C[C@H](C(=O)Nc2ccc(C)cc2)ON1C` (relative stereo) was tested. Which inhibition did it give?
Answer: inactive

Question: Which inhibition does the source give for `CCOP(=O)(OCC)[C@H]1C[C@H](C(=O)Nc2cccc(OC)c2)ON1C` (racemic) here?
Answer: inactive

Question: `CCOP(=O)(OCC)[C@@H]1C[C@H](C(=O)Nc2cccc(C#N)c2)ON1C` (racemic) was tested. Which inhibition did it give?
Answer: inactive

Question: For `CCOP(=O)(OCC)[C@H]1C[C@H](C(=O)Nc2ccccc2F)ON1C` (mixture of isomers), which inhibition is on record?
Answer: inactive

Question: How did the inhibition turn out when `CCOP(=O)(OCC)[C@H]1C[C@H](C(=O)Nc2ccc(Br)cc2)ON1C` (mixture of isomers) was run?
Answer: inactive

Question: Which inhibition does the source give for `CCOP(=O)(OCC)[C@H]1C[C@H](C(=O)Nc2ccccc2C(C)=O)ON1C` (mixture of isomers) here?
Answer: inactive

Question: Which inhibition does the source give for `CCOP(=O)(OCC)[C@H]1C[C@H](C(=O)Nc2cccc(F)c2)ON1C` (mixture of isomers) here?
Answer: inactive

Question: How did the inhibition turn out when `CCOP(=O)(OCC)[C@@H]1C[C@H](C(=O)Nc2cc(OC)c(OC)cc2C#N)ON1C` (mixture of isomers) was run?
Answer: inactive

Question: `CCOP(=O)(OCC)[C@@H]1C[C@H](C(=O)Nc2ccc(C#N)cc2)ON1C` (mixture of isomers) was tested. Which inhibition did it give?
Answer: inactive

Question: Which inhibition does the source give for `CCOP(=O)(OCC)[C@@H]1C[C@H](C(=O)Nc2cc(OC)cc(OC)c2)ON1C` (mixture of isomers) here?
Answer: inactive

Question: How did the inhibition turn out when `CCOP(=O)(OCC)[C@H]1C[C@H](C(=O)Nc2cccc(C)c2)ON1C` (racemic) was run?
Answer: inactive

Question: Which inhibition does the source give for `CCOc1ccc(NC(=O)[C@H]2C[C@@H](P(=O)(OCC)OCC)N(C)O2)cc1` (racemic) here?
Answer: inactive

Question: Which inhibition does the source give for `CCOP(=O)(OCC)[C@@H]1C[C@H](C(=O)Nc2cc(OC)c(OC)cc2C(C)=O)ON1C` (mixture of isomers) here?
Answer: inactive

Question: How did the inhibition turn out when `CCOP(=O)(OCC)[C@H]1C[C@H](C(=O)Nc2cccc(Br)c2)ON1C` (racemic) was run?
Answer: inactive

Question: Which inhibition does the source give for `CCOP(=O)(OCC)[C@@H]1C[C@H](C(=O)Nc2cccc(F)c2)ON1C` (mixture of isomers) here?
Answer: inactive

Question: With `CCOP(=O)(OCC)[C@@H]1C[C@H](C(=O)Nc2cc(OC)c(OC)c(OC)c2)ON1C` (racemic) as the compound, how does the inhibition read?
Answer: inactive

Question: For `CCOP(=O)(OCC)[C@@H]1C[C@H](C(=O)Nc2ccc(F)cc2F)ON1C` (mixture of isomers), which inhibition is on record?
Answer: inactive

Question: For `CCOP(=O)(OCC)[C@@H]1C[C@H](C(=O)Nc2ccccc2C(C)=O)ON1C` (mixture of isomers), which inhibition is on record?
Answer: inactive

Question: `CCOP(=O)(OCC)[C@H]1C[C@H](C(=O)Nc2cccc(C#N)c2)ON1C` (racemic) was tested. Which inhibition did it give?
Answer: inactive

Question: Which inhibition does the source give for `CCOP(=O)(OCC)[C@@H]1C[C@H](C(=O)Nc2cccc(OC)c2)ON1C` (mixture of isomers) here?
Answer: inactive

Question: For `CCOP(=O)(OCC)[C@H]1C[C@H](C(=O)Nc2ccc(F)cc2F)ON1C` (mixture of isomers), which inhibition is on record?
Answer: inactive

Question: How did the inhibition turn out when `CCOP(=O)(OCC)[C@@H]1C[C@H](C(=O)Nc2ccccc2[N+](=O)[O-])ON1C` (mixture of isomers) was run?
Answer: inactive

Question: How did the inhibition turn out when `CCOP(=O)(OCC)[C@H]1C[C@H](C(=O)Nc2cccc([N+](=O)[O-])c2)ON1C` (mixture of isomers) was run?
Answer: inactive

Question: With `CCOP(=O)(OCC)[C@@H]1C[C@H](C(=O)Nc2cccc(Br)c2)ON1C` (mixture of isomers) as the compound, how does the inhibition read?
Answer: inactive

Question: With `CCOP(=O)(OCC)[C@H]1C[C@H](C(=O)Nc2cc(OC)c(OC)cc2C#N)ON1C` (mixture of isomers) as the compound, how does the inhibition read?
Answer: inactive

Question: How did the inhibition turn out when `CCOP(=O)(OCC)[C@@H]1C[C@H](C(=O)Nc2ccc(OC)c(OC)c2)ON1C` (mixture of isomers) was run?
Answer: inactive

Question: With `CCOc1ccc(NC(=O)[C@H]2C[C@H](P(=O)(OCC)OCC)N(C)O2)cc1` (mixture of isomers) as the compound, how does the inhibition read?
Answer: inactive

Question: For `CCOP(=O)(OCC)[C@@H]1C[C@@H](C(=O)Nc2ccccc2Cl)ON1C` (racemic), which inhibition is on record?
Answer: inactive

Question: With `CCOP(=O)(OCC)[C@H]1C[C@H](C(=O)Nc2ccc(F)cc2)ON1C` (racemic) as the compound, how does the inhibition read?
Answer: inactive

Question: Which inhibition does the source give for `CCOP(=O)(OCC)[C@H]1C[C@H](C(=O)Nc2ccccc2[N+](=O)[O-])ON1C` (mixture of isomers) here?
Answer: inactive

Question: With `CCOP(=O)(OCC)[C@@H]1C[C@H](C(=O)Nc2cccc(C)c2)ON1C` (mixture of isomers) as the compound, how does the inhibition read?
Answer: inactive

Question: How did the inhibition turn out when `CCOP(=O)(OCC)[C@@H]1C[C@H](C(=O)Nc2ccc(Br)cc2)ON1C` (mixture of isomers) was run?
Answer: inactive

Question: With `CCOP(=O)(OCC)[C@@H]1C[C@H](C(=O)Nc2ccc(F)cc2)ON1C` (mixture of isomers) as the compound, how does the inhibition read?
Answer: inactive

Question: `CCOP(=O)(OCC)[C@@H]1C[C@H](C(=O)Nc2ccccc2Br)ON1C` (mixture of isomers) was tested. Which inhibition did it give?
Answer: inactive

Question: With `CCOP(=O)(OCC)[C@H]1C[C@H](C(=O)Nc2ccc(C(C)=O)cc2)ON1C` (mixture of isomers) as the compound, how does the inhibition read?
Answer: inactive
